Reference: ChEMBL document CHEMBL4190262, “Tuning of β-glucosidase and α-galactosidase inhibition by generation and in situ screening of a library of pyrrolidine-triazole hybrid molecules” (Eur J Med Chem, 2017)

Key:
[1] = molecular target: Alpha-galactosidase (Coffea arabica) (UniProt Q42656); assay: Inhibition of coffee beans alpha-galactosidase at 1 mM using p-nitrophenyl glycopyranoside preincubated for 5 mins followed by substrate addition measured after 20 mins by visible absorption spectroscopic method relative to control
Sequence of Alpha-galactosidase (Coffea arabica) (Q42656 16-378 limits assumed): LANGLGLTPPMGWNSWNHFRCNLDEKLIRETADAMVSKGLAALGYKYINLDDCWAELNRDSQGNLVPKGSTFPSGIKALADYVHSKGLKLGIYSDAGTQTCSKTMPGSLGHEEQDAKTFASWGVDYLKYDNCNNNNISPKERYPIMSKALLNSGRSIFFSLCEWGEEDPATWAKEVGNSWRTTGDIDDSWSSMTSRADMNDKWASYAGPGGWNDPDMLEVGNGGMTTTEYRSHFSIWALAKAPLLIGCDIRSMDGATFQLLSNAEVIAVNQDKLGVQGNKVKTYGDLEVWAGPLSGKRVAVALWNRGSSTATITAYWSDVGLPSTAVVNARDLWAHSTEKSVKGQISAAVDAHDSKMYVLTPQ
Procedure, shortened: (§1)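 Test compound at 1 mM in well. Mix: 0.01–0.5 units/mL enzyme plus 10 mM p-nitrophenyl glycopyranoside (aqueous solution), buffered to the enzyme's optimal pH. Enzyme and inhibitor preincubated 5 min at rt. Substrate then added and incubated 20 min at 37 °C. Stopped with sodium borate (pH 9.8). p-Nitrophenolate read at 405 nm. Duplicates averaged.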

Prunus dulcis [2] = assay: Inhibition of almond beta-glucosidase at 10 uM using p-nitrophenyl glycopyranoside preincubated for 5 mins followed by substrate addition measured after 20 mins by visible absorption spectroscopic method relative to control
Procedure, shortened: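 Crude click-reaction products screened in situ. Azide (final 15 mM) was reacted with each alkyne using sodium ascorbate/CuSO4 in tBuOH–H2O for 24 h at rt, then diluted with water. Tested at 10 μM per well, assuming quantitative conversion, against almond β-glucosidase at pH 5, 37 °C. p-Nitrophenyl glycoside read-out at 405 nm.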

[3] = molecular target: T1, Alpha-galactosidase A (Homo sapiens) (UniProt P06280); assay: Inhibition of human lysosomal alpha-galactosidase A at 1 mM using 4-methylumbelliferyl-alpha-D-galactopyranoside as substrate preincubated for 45 mins followed by substrate addition measured after 30 mins by fluorescence spectroscopic method relative to control
T1 sequence (whole entry): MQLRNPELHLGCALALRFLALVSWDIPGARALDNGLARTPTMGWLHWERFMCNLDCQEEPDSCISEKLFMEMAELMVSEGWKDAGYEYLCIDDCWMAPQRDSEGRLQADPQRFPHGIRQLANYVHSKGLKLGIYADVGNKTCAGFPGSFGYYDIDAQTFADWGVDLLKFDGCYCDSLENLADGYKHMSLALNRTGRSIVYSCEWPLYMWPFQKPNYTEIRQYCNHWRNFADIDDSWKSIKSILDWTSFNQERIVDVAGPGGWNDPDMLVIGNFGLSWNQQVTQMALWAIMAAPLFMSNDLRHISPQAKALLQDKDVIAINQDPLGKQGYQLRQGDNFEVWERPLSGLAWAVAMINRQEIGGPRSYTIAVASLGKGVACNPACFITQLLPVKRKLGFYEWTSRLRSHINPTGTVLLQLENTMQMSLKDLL
Procedure, shortened: (§2)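 Enzyme in 100 mM McIlvaine buffer pH 5.2 with 0.25% sodium taurocholate and 0.1% Triton X-100, with inhibitor. Preincubated at 0 °C for 45 min, then started with 3 mM 4-methylumbelliferyl glycoside substrate solution and incubated 30 min at 37 °C. Stopped with 400 mM glycine-NaOH pH 10.6. 4-Methylumbelliferone fluorescence read at ex 362/em 450 nm.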

Beta-galactosidase = molecular target: T2, Beta-galactosidase (Bos taurus, UniProt Q58D55); assay: Inhibition of bovine liver beta-galactosidase using p-nitrophenyl glycopyranoside preincubated for 5 mins followed by substrate addition measured after 20 mins by visible absorption spectroscopic method
T2 sequence (Q58D55 whole entry): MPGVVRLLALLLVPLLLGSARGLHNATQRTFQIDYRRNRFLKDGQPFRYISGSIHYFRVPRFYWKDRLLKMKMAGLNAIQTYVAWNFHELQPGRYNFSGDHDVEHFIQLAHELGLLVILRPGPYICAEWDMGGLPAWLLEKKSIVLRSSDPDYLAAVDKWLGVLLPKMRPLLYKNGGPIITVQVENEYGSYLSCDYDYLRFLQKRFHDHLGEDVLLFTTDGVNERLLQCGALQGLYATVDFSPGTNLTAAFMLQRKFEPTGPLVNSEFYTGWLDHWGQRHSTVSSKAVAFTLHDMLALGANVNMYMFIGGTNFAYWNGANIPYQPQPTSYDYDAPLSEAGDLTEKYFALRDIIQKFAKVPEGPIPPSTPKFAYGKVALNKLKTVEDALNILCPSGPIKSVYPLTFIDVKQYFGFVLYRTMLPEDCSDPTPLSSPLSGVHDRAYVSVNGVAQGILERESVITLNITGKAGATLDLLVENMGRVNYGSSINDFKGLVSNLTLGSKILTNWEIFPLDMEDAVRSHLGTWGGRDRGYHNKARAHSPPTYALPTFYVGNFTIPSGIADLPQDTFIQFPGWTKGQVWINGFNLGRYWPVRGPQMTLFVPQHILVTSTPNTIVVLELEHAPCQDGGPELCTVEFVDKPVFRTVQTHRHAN
Procedure, shortened: (§3)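 IC50 determined only for compounds giving ≥80% inhibition at 1 mM, read from plots of % inhibition versus inhibitor concentration. p-Nitrophenyl glycopyranoside substrate (10 mM solution) at the enzyme's optimal pH, with 0.01–0.5 units/mL enzyme. 5 min rt preincubation with enzyme, then 20 min at 37 °C. Borate stop (pH 9.8), absorbance at 405 nm. Duplicates averaged.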

[4] = Inhibition of almond beta-glucosidase using p-nitrophenyl glycopyranoside preincubated for 5 mins followed by substrate addition measured after 20 mins by visible absorption spectroscopic method; parameters: species or system Prunus dulcis; procedure, shortened: as §3
Bos taurus = species: Bos taurus; assay: Inhibition of bovine liver beta-glucosidase at 1 mM using p-nitrophenyl glycopyranoside preincubated for 5 mins followed by substrate addition measured after 20 mins by visible absorption spectroscopic method relative to control; procedure, shortened: as §1
[5] = molecular target: T3, Lysosomal acid glucosylceramidase (Homo sapiens, UniProt P04062); assay: Inhibition of human lysosomal beta-glucocerebrosidase using 4-methylumbelliferyl-beta-D-glucopyranoside as substrate preincubated for 45 mins followed by substrate addition measured after 30 mins by fluorescence spectroscopic method; procedure, shortened: as §2
T3 sequence (P04062 whole entry): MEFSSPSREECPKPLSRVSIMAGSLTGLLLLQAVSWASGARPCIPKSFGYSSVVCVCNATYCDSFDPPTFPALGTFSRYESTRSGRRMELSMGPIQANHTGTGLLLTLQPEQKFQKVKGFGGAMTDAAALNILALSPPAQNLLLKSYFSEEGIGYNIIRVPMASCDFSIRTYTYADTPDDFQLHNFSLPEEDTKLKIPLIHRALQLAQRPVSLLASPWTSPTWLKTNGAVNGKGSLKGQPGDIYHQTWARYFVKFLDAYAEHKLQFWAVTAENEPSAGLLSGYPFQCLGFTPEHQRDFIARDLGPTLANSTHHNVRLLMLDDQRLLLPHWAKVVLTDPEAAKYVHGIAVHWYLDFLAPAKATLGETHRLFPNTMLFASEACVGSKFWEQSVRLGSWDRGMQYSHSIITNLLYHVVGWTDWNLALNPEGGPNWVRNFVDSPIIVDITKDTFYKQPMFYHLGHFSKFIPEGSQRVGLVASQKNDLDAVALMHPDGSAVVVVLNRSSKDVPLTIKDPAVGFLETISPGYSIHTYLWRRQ

[6] = Inhibition of bovine liver beta-glucosidase using p-nitrophenyl glycopyranoside preincubated for 5 mins followed by substrate addition measured after 20 mins by visible absorption spectroscopic method; parameters: species or system Bos taurus; procedure, shortened: as §3
Prunus dulcis [7] = assay: Inhibition of almond beta-glucosidase at 1 mM using p-nitrophenyl glycopyranoside preincubated for 5 mins followed by substrate addition measured after 20 mins by visible absorption spectroscopic method relative to control; procedure, shortened: as §1
[8] = molecular target: Alpha-galactosidase (Coffea arabica) (UniProt Q42656); assay: Inhibition of coffee beans alpha-galactosidase at 50 uM using p-nitrophenyl glycopyranoside preincubated for 5 mins followed by substrate addition measured after 20 mins by visible absorption spectroscopic method relative to control
Procedure, shortened: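 Crude triazoles from in situ CuAAC (ascorbate/CuSO4, 24 h rt, water-diluted) were screened at 50 μM per well, assuming full conversion. Enzyme was coffee bean α-galactosidase at pH 6, 37 °C, with p-nitrophenyl glycoside substrate and 405 nm read-out. Blanks of CuSO4, ascorbate and each alkyne were run.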

Alpha-galactosidase = Alpha-galactosidase (Coffea arabica, UniProt Q42656); assay: Inhibition of coffee beans alpha-galactosidase using p-nitrophenyl glycopyranoside preincubated for 5 mins followed by substrate addition measured after 20 mins by visible absorption spectroscopic method; procedure, shortened: as §3
Sequence of Alpha-galactosidase (Q42656 whole entry): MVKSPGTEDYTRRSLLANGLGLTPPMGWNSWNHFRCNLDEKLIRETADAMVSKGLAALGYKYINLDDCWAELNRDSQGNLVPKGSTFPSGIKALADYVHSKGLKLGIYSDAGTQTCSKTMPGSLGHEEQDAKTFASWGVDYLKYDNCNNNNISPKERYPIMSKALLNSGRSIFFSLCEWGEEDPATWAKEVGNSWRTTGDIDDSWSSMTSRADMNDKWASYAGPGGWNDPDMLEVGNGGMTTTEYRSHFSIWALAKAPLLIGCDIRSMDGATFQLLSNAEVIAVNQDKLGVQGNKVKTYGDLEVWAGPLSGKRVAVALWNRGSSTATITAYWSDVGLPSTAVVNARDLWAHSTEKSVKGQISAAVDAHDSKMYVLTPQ

Alpha-galactosidase A = molecular target: T4, Alpha-galactosidase A (Homo sapiens, UniProt P06280); assay: Inhibition of human lysosomal alpha-galactosidase A using 4-methylumbelliferyl-alpha-D-galactopyranoside as substrate preincubated for 45 mins followed by substrate addition measured after 30 mins by fluorescence spectroscopic method; procedure, shortened: as §2
T4 sequence (P06280 whole entry): T1 sequence (whole entry)

[9] = Selectivity ratio of IC50 for human lysosomal alpha-galactosidase A to IC50 for coffee beans alpha-galactosidase

Structure (SMILES)	inhibition [1]	inhibition (Prunus dulcis [2])	inhibition [3]	IC50 (Beta-galactosidase)	IC50 [4]	inhibition (Bos taurus)	IC50 [5]	IC50 [6]	inhibition (Prunus dulcis [7])	inhibition [8]	IC50 (Alpha-galactosidase)	IC50 (Alpha-galactosidase A)	Ratio IC50 [9]
C[Si](C)(C)Cc1cn(C[C@@H]2NC[C@@H](O)[C@H]2O)nn1	< 50%	65%	< 50%	151 µM	7 µM	< 50%	19 µM						
COc1ccc(-c2cn(C[C@H]3NC[C@@H](O)[C@H]3O)nn2)cc1				338 µM			31 µM	887 µM	< 50%	67%	13 µM	185 µM	10
OCc1ccc(-c2cn(C[C@H]3NC[C@@H](O)[C@H]3O)nn2)cc1				268 µM			187 µM	888 µM	< 50%	66%	14 µM	159 µM	10
